In PubChem BioAssay:
Inconclusive results are not listed.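 How the source made its calls, unless noted: active means viability increase at or above a cutoff of the median across tested compounds plus 3 SD (cut at about 8.5% in these data, passing the limit was not always enough); inconclusive means some gains above the cutoff, reason not given; inactive means the rest.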

Key:
[1] = OD615 S. cerevisiae growth inhibition, permissive medium, pilot counter-assay, permissive growth control for S. cerevisiae lifespan shortening project (AID 705;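 active means growth inhibition above 25% in both replicates, a cutoff set 3 SD above the mean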); details: OD615, 24 h, at 10 µM, active compounds read high
Outline: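 assay system = Saccharomyces cerevisiae strain carrying genetically modified DeaD replicative-lifespan system | technique = absorbance (optical density) at 615 nm | buffer or medium = permissive raffinose/galactose medium | timing = cells pre-grown 4 h, then 24 h compound exposure, 30 °C humidified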

[2] = Restrictive medium S. cerevisiae growth inhibition, OD615, pilot screen of yeast lifespan reduction project, restrictive growth control (AID 706;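 active means growth inhibition above a set limit, 3 SD over mean compound inhibition, in both replicates, cut at about 43% in these data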;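 further: modified DeaD lifespan yeast strain shifted to restrictive glucose medium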); details: OD615, 48 h, at 10 µM, active compounds read high
Outline: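 System: modified S. cerevisiae. Buffer or medium: CSMM-D glucose medium. Incubation: 4 h pre-growth plus 48 h compound exposure, 30 °C. Detection: absorbance (optical density) measured at 615 nm.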

[3] = viability gain of MRP-1-high H69AR cells under doxorubicin, pilot screen, MRP-1 activator project, CellTiter-Glo, duplicate (AID 807); details: H69AR viability with doxorubicin, CellTiter-Glo luminescence; at 10 µM; active compounds read high;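 further: compound pretreatment 18-22 h then 72 h combined with doxorubicin; 0% = doxorubicin alone and 100% = vehicle without doxorubicin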
[4] = growth suppression of beta-catenin knockout HCT116, pilot screen, human colon tumor cells (AID 823;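 active means cell viability at or below a set limit in both duplicate runs, the limit being the all-compound median minus 4 SD, cut at about 23% in these data, passing the limit was not always enough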;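 further: 0% = wells killed by 20 µM Hyamine and 100% = untreated DMSO cell wells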); details: CellTiter-Glo, 60 h, at 10 µM, active compounds read low
[5] = growth suppression of PTEN-deleted HCT116, pilot screen, cell-based, HCT116 clonal line, CellTiter-Glo (AID 824;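 active means viability at or below 27.92% in each of two runs, the all-compound median minus 4 SD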;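 further: 0% = 20 µM Hyamine control and 100% = vehicle cell control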); details: 60 h, at 10 µM, active compounds read low
[6] = inhibitors of the yeast RAM network, pilot screen, dse1pr::URA3 reporter, 5-FOA selection (AID 869;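 active means inhibition over a set limit, the all-compound mean plus 3 SD, in both replicate runs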;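 further: 0% = DMSO wells with no growth and 100% = 10 µM 1-NA-PP1 with full growth; RAM network block rescues cells from 5-FOA so hits raise OD615 growth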); details: S. cerevisiae dse1pr::URA3 5-FOA growth, OD615, 2 d; at 10 µM; active compounds read high; strain carries analog-sensitive mutant Cbk1 kinase
[7] = RAM signaling pathway blockade in yeast – S. cerevisiae, Pdr1DBD-CYC8 efflux-inhibited sensitized strain, primary screen (AID 1298;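 active means RAM network inhibition above 8.4% in each of two replicates, 3 SD over the compound average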;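 further: 0% = DMSO untreated cells without growth and 100% = 10 µM 1-NA-PP1 full growth; higher means more yeast growth rescued from 5-FOA killing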); details: S. cerevisiae cbk1-as DSE1-URA3 strain, 5-FOA growth OD615, 2 d; at 50 µM; active compounds read high

CN(C(=O)c1cnc2n(c1=O)CCS2)C1CCCCC1
inactive: growth inhibition [1] -9.04% | growth inhibition [2] -5.85% | viability increase [3] -0.01% | viability [4] 105% | viability [5] 110% | inhibition [6] 1.5% | RAM network inhibition [7] 3.96%

Cc1cc(NC(=O)CSCCc2ccncc2)no1
inactive: growth inhibition [1] -9.54% | growth inhibition [2] -5.15% | viability increase [3] -0.06% | viability [4] 99.7% | viability [5] 105% | inhibition [6] 0.675% | RAM network inhibition [7] 1.27%

CCOc1ccc(NC(=O)N(CCN(C)C)C(C)c2ccncc2)cc1 (configuration not stated)
inactive: growth inhibition [1] 2.97% | growth inhibition [2] 4.26% | viability increase [3] -1.59% | viability [4] 85.6% | viability [5] 90.2% | inhibition [6] 1.05% | RAM network inhibition [7] 1.38%

CCn1c(=NC(=O)CSC(C)=O)sc2cc(OC)ccc21
inactive: growth inhibition [1] -22.8% | growth inhibition [2] 7.25% | viability increase [3] -5.19% | viability [4] 64.1% | viability [5] 77.2% | inhibition [6] 1.25% | RAM network inhibition [7] 2.46%

COc1ccc(N2CCN(C(=O)c3ccc4c(c3)OCO4)CC2)cc1
inactive: growth inhibition [1] -2.83% | growth inhibition [2] 14.7% | viability increase [3] -0.77% | viability [4] 97.8% | viability [5] 100% | inhibition [6] 2.04% | RAM network inhibition [7] 0.86%

CCOc1ccccc1C1CC(c2ccc(Cl)cc2)Nc2nc(N)nn21 (configuration not stated)
inactive: growth inhibition [1] 0.515% | growth inhibition [2] 23% | viability increase [3] 1.4% | viability [4] 66.3% | viability [5] 77.6% | inhibition [6] -0.11% | RAM network inhibition [7] 1.24%

COc1ccc(C2C(C(N)=O)=C(C)Nc3nc(-c4ccccc4)nn32)cc1OC (configuration not stated)
inactive: growth inhibition [1] -4.7% | growth inhibition [2] -8.15% | viability increase [3] -1.13% | viability [4] 95.3% | viability [5] 95.2% | inhibition [6] 0.78% | RAM network inhibition [7] -0.68%

COCc1cc(C)nc2sc(C(=O)Nc3nccs3)c(N)c12
inactive: growth inhibition [1] -7.22% | growth inhibition [2] 11.6% | viability increase [3] -5.32% | viability [4] 109% | viability [5] 97.5% | inhibition [6] 0.145% | RAM network inhibition [7] 2.07%

O=C(NC1CCCC1)c1ccc(CS(=O)(=O)c2ccc(Br)cc2)o1
inactive: growth inhibition [1] -3.78% | growth inhibition [2] -9.12% | viability increase [3] -0.83% | viability [4] 102% | viability [5] 93.9% | inhibition [6] 3.01% | RAM network inhibition [7] 1.03%

C=CCSc1nc2ccccc2c(=O)[nH]1
inactive: growth inhibition [1] -16.1% | growth inhibition [2] -8.26% | viability increase [3] -0.8% | viability [4] 105% | viability [5] 95.2% | inhibition [6] 2.91% | RAM network inhibition [7] 0.79%

O=C(Nc1cccc(C(F)(F)F)c1)c1cnc2n(c1=O)CCS2
inactive: growth inhibition [1] -9.46% | growth inhibition [2] 5.56% | viability increase [3] 0.63% | viability [4] 108% | viability [5] 95.2% | inhibition [6] 2.6% | RAM network inhibition [7] 5.71%

CN1CCN(S(=O)(=O)c2ccc(NC(=O)c3cccc(S(=O)(=O)N4CCCC4)c3)cc2)CC1
inactive: growth inhibition [1] -5.16% | growth inhibition [2] -5.09% | viability increase [3] -3.98% | viability [4] 89.2% | viability [5] 97.2% | inhibition [6] 2% | RAM network inhibition [7] 9.3%

CCC(=O)Nc1ccccc1C(=O)N1CCN(Cc2ccccc2)CC1
inactive: growth inhibition [1] 2.08% | growth inhibition [2] 3.03% | viability increase [3] -1.2% | viability [4] 99.8% | viability [5] 99.7% | inhibition [6] 1.6% | RAM network inhibition [7] 3.32%

COc1cc(O)c(NC(C)=O)c2nonc12
inactive: growth inhibition [1] -5.37% | growth inhibition [2] 5.21% | viability increase [3] 0% | viability [4] 101% | viability [5] 107% | inhibition [6] -0.845% | RAM network inhibition [7] -1.46%

CCn1cc(C(=O)OCC(=O)Nc2c(C)n(C)n(-c3ccccc3)c2=O)c(=O)c2ccc(C)nc21
inactive: growth inhibition [1] -11.8% | growth inhibition [2] -0.91% | viability increase [3] -0.65% | viability [4] 97.6% | viability [5] 95% | inhibition [6] 0.195% | RAM network inhibition [7] 0.21%

CC1CCc2nn(CC(=O)NCCCN3CCCC3=O)cc2C1 (configuration not stated)
inactive: growth inhibition [1] -17.8% | growth inhibition [2] -22.7% | viability increase [3] -1.1% | viability [4] 103% | viability [5] 93.7% | inhibition [6] 1.29% | RAM network inhibition [7] 4.13%

Cn1c(=O)c2c(nc(Sc3ncccn3)n2Cc2ccc(Cl)cc2)n(C)c1=O
inactive: growth inhibition [1] -0.82% | growth inhibition [2] 1.5% | viability increase [3] -2.38% | viability [4] 82.4% | viability [5] 71.1% | inhibition [6] 1.8% | RAM network inhibition [7] 0.26%

COc1ccccc1CC(=O)N1CCN(c2cccc(C(F)(F)F)c2)CC1
inactive: growth inhibition [1] -9.59% | growth inhibition [2] 5.32% | viability increase [3] 1.84% | viability [4] 39.9% | viability [5] 60.9% | inhibition [6] 1.1% | RAM network inhibition [7] 7.84%

CC(C)(Oc1ccc(Cl)cc1)C(=O)N1CCN(c2ccccn2)CC1
inactive: growth inhibition [1] -7.41% | growth inhibition [2] 3.08% | viability increase [3] -2.47% | viability [4] 70.7% | viability [5] 76.1% | inhibition [6] 0.32% | RAM network inhibition [7] -1.34%

Nc1ccc(SC(F)(F)F)cc1C(=O)c1ccccc1
inactive: growth inhibition [1] -6.7% | growth inhibition [2] -13.2% | viability increase [3] -0.99% | viability [4] 74% | viability [5] 70.4% | inhibition [6] -2.23% | RAM network inhibition [7] 3.77%

CN(c1ccccc1)S(=O)(=O)c1cccc(C(=O)N2CCN(c3ccccn3)CC2)c1
inactive: growth inhibition [1] 2.2% | growth inhibition [2] 4.43% | viability increase [3] -0.97% | viability [4] 81% | viability [5] 86.1% | inhibition [6] -0.145% | RAM network inhibition [7] -1.92%

CCN(CC)C(=O)Nc1cnc2ccccc2c1
inactive: growth inhibition [1] -17.2% | growth inhibition [2] -8.12% | viability increase [3] -2.72% | viability [4] 93.5% | viability [5] 96.4% | inhibition [6] 0.115% | RAM network inhibition [7] 5.38%

COc1cccc(N2CCN(C(=O)CN(C)S(=O)(=O)c3ccc4c(c3)CCC(=O)N4)CC2)c1
inactive: growth inhibition [1] -2.86% | growth inhibition [2] -13.8% | viability increase [3] -2.87% | viability [4] 87.6% | viability [5] 85.5% | inhibition [6] 0.59% | RAM network inhibition [7] 7.09%

CC(Oc1ccc(Cl)cc1Cl)C(=O)NCCN1CCOCC1 (configuration not stated)
inactive: growth inhibition [1] -8.7% | growth inhibition [2] 4.87% | viability increase [3] -2.33% | viability [4] 100% | viability [5] 97.5% | inhibition [6] -0.29% | RAM network inhibition [7] 1.53%

COc1ccc(NC(=O)Nc2ccc3c(c2)N(C)C(=O)CS3)cc1OC
inactive: growth inhibition [1] -18.9% | growth inhibition [2] -18.2% | viability increase [3] -4.94% | viability [4] 88% | viability [5] 75.9% | inhibition [6] 2.05% | RAM network inhibition [7] 5.75%

Cc1ccc(C)c(N2CCN(C(=O)CCS(=O)(=O)c3cccc4nonc34)CC2)c1
inactive: growth inhibition [1] -16.3% | growth inhibition [2] -12.5% | viability increase [3] -5.38% | viability [4] 88.8% | viability [5] 91.8% | inhibition [6] 1.31% | RAM network inhibition [7] 6.07%

CC(c1cccnc1)N(C(=O)Nc1ccccc1)C1CCCCC1 (configuration not stated)
inactive: growth inhibition [1] -1.48% | growth inhibition [2] -10.8% | viability increase [3] -2.35% | viability [4] 92.1% | viability [5] 91.6% | inhibition [6] 1.96% | RAM network inhibition [7] 5.08%

O=C(NCc1ccco1)c1ccc2c(c1)N(Cc1ccccc1)C(=O)CS2=O (configuration not stated)
inactive: growth inhibition [1] -4.13% | growth inhibition [2] 3.41% | viability increase [3] 3.66% | viability [4] 97.8% | viability [5] 82.6% | inhibition [6] 0.885% | RAM network inhibition [7] 1.29%

CCCCCn1c(CN2CC(C)OC(C)C2)nc2c1c(=O)n(C)c(=O)n2C (configuration not stated)
inactive: growth inhibition [1] -9.73% | growth inhibition [2] 0.38% | viability increase [3] -1.22% | viability [4] 95.3% | viability [5] 86.6% | inhibition [6] 1.86% | RAM network inhibition [7] 1.97%

Cc1ccc(OCCNC(=O)c2ccccc2N)cc1
inactive: growth inhibition [1] 1.82% | growth inhibition [2] -18.1% | viability increase [3] -2.73% | viability [4] 103% | viability [5] 97.6% | inhibition [6] 0.785% | RAM network inhibition [7] -0.05%

CCOC(=O)N1CCC(NC(=O)c2cnc3n(c2=O)CCS3)CC1
inactive: growth inhibition [1] -1% | growth inhibition [2] -6.85% | viability increase [3] 1.34% | viability [4] 101% | viability [5] 100% | inhibition [6] 2.27% | RAM network inhibition [7] 1.68%

CC1NC(=O)NC1CCCCC(=O)O (configuration not stated)
inactive: growth inhibition [1] -6.38% | growth inhibition [2] 2.25% | viability increase [3] 1.3% | viability [4] 109% | viability [5] 104% | inhibition [6] 3.06% | RAM network inhibition [7] 2.65%

Cc1ccc(C(=O)c2ccccc2C(=O)O)c(O)c1
inactive: growth inhibition [1] -15.6% | growth inhibition [2] -4.92% | viability increase [3] 0.69% | viability [4] 94.8% | viability [5] 106% | inhibition [6] 0.835% | RAM network inhibition [7] 5.69%

COc1ccc(OC)c(NC(=O)c2ccc(NC(C)=O)cc2)c1
inactive: growth inhibition [1] -22.5% | growth inhibition [2] -12.5% | viability increase [3] 0.76% | viability [4] 109% | viability [5] 101% | inhibition [6] 1.2% | RAM network inhibition [7] 5.24%

COc1ccc(NC(=O)c2ccc(CN3CCN(c4ccccc4)CC3)cc2)cc1
inactive: growth inhibition [1] -7.38% | growth inhibition [2] -9.14% | viability increase [3] -0.09% | viability [4] 67.4% | viability [5] 73.1% | inhibition [6] 2.54% | RAM network inhibition [7] 9.97%

CCCC(=O)N1CCN(C2=NS(=O)(=O)c3ccccc32)CC1
inactive: growth inhibition [1] -0.28% | growth inhibition [2] 12.9% | viability increase [3] -0.68% | viability [4] 103% | viability [5] 98.5% | inhibition [6] -0.175% | RAM network inhibition [7] 3.82%
